For 37 sequences, Tm and folding enthalpy results are on record in the array DNA melting data of Ke et al. (doi:10.1101/2024.01.08.574731).

Series [1] is described as follows: melting temperature; fluorescence melt of hairpins on a sequencing array, two-state fit, raised by 9.35 °C to match UV melts. The conditions noted are these: sodium 0.088 M. The method, boiled down:
(§1)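 Library hairpins on a sequenced MiSeq flow cell carried annealed Cy3 and quencher oligos, and their Cy3 fluorescence was imaged in 50 mM Na-HEPES pH 8.0 with 25 mM NaCl, in 2.5 °C steps up to 60 °C. Signals were normalised to Cy3 before quenching and to control constructs. Melting temperature and folding enthalpy were obtained from bootstrapped two-state fits, combined by inverse-variance weighting across four replicates, and the fitted temperatures were then raised by 9.35 °C to match UV melts.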

Series [2] can be described thus: folding enthalpy; higher = less favourable; fluorescence melt of hairpins on a sequencing array, two-state fit. The conditions noted are these: sodium 0.088 M. The method, boiled down:
as §1

Take GTGTTCGAAAGAATACAC ((((((....)))..))): in series [1], the Tm was 42.6 °C. In addition, in series [2], the folding enthalpy is -22.9 kcal/mol.

Turning to GTGTTCGGAAACGAACAC (((((((....))))))), the Tm in series [1] was 67.9 °C. The folding enthalpy in series [2] is -36.3 kcal/mol.

Turning to GTGTTCGGAAACGAATAC ((.((((....)))).)), in series [1], the Tm is 49.2 °C. Besides, in series [2], the folding enthalpy was -31.7 kcal/mol.

Regarding GTGTTGGGAAACCAACGC (.(((((....))))).), the Tm in series [1] was 54.2 °C. In series [2], the folding enthalpy was -32.8 kcal/mol.

For GTGTTGGGAAACTAACGC (.(((.(....).))).), the Tm in series [1] turned out to be 35.9 °C. Also, the folding enthalpy in series [2] is -25.5 kcal/mol.

In the case of GTGTTTCGAAAGAACAC (((.(((....)))))), the Tm in series [1] was found to be 46.9 °C. In series [2], the folding enthalpy was -32.3 kcal/mol.

Take GTTAAAGCGAAAGCTAAC (((..(((....)))))): in series [1], the Tm amounted to 35.6 °C. In addition, the folding enthalpy in series [2] is -10.3 kcal/mol.

In the case of GTTAACCGAAAGGTAAAC (((.(((....))).))), in series [1], the Tm came out at 41.9 °C. Further, in series [2], the folding enthalpy is -25.2 kcal/mol.

Consider GTTAACGAAAGTTAAAC ((((((....))).))), for which the Tm in series [1] is 36 °C. Besides, the folding enthalpy in series [2] is -16.7 kcal/mol.

With GTTAACGAAAGTTCAAC ((((((....))).))), the Tm in series [1] was 26.5 °C. Besides, the folding enthalpy in series [2] was -12.2 kcal/mol.

Take GTTAACGAAAGTTGAAC ((((((....))).))): the Tm in series [1] worked out at 28.2 °C. In addition, the folding enthalpy in series [2] is -12.8 kcal/mol.

As for GTTAACGCGAAAGCGAAC (((..(((....)))))), the Tm in series [1] is 32.9 °C. In series [2], the folding enthalpy was -8.96 kcal/mol.

Consider GTTAACGGAAACGCTAAC ((((.((....)).)))), for which, in series [1], the Tm turned out to be 36.2 °C. For the same sequence, the folding enthalpy in series [2] was -28.1 kcal/mol.

With GTTAACGGAAACGTTGAC ((.((((....)))).)), the Tm in series [1] amounted to 46.3 °C. In series [2], the folding enthalpy was -26.9 kcal/mol.

In the case of GTTAAGGAAACTTAAC ((((((....)))))), in series [1], the Tm was 43 °C. Moreover, the folding enthalpy in series [2] was -29 kcal/mol.

In the case of GTTAATGGAAACGTTAAC (((((.(....).))))), the Tm in series [1] turned out to be 35.7 °C. For the same sequence, the folding enthalpy in series [2] was -29.2 kcal/mol.

For the sequence GTTACACGAAAGTGGAAC (((.(((....))).))), in series [1], the Tm was found to be 56.7 °C. Moreover, the folding enthalpy in series [2] is -36.7 kcal/mol.

As to GTTACAGGAAACCGTAAC (((((.(....).))))), the Tm in series [1] stood at 39.4 °C. Also, the folding enthalpy in series [2] is -35.6 kcal/mol.

On to GTTACAGGAAACTGTAAC (((((((....))))))), for which, in series [1], the Tm stood at 55.5 °C. Besides, in series [2], the folding enthalpy is -42.8 kcal/mol.

Consider GTTACCGAAAGGTTAAAC ((((((....)))..))), for which, in series [1], the Tm is 30.6 °C. Also, the folding enthalpy in series [2] is -9.83 kcal/mol.

Regarding GTTACCGGAAACGGTAAC (((((((....))))))), in series [1], the Tm turned out to be 63.2 °C. Moreover, the folding enthalpy in series [2] was -42.4 kcal/mol.

Turning to GTTACGCGAAAGCGAAC (((.(((....)))))), the Tm in series [1] worked out at 40 °C. The folding enthalpy in series [2] was -13.7 kcal/mol.

As for GTTACGCGAAAGCGGAAC (((.(((....))).))), in series [1], the Tm is 67.5 °C. In addition, the folding enthalpy in series [2] was -26.8 kcal/mol.

Consider GTTACGGAAACGTAAC ((((((....)))))), for which, in series [1], the Tm was found to be 56.8 °C. Besides, in series [2], the folding enthalpy is -38.1 kcal/mol.

On to GTTACGGCGAAAGCCAAC (((..(((....)))))), for which the Tm in series [1] worked out at 25 °C. For the same sequence, the folding enthalpy in series [2] was -8.79 kcal/mol.

As to GTTACGGGAAACCGTAGC (.(((((....))))).), in series [1], the Tm was determined as 48.5 °C. Besides, the folding enthalpy in series [2] is -18.3 kcal/mol.

For the sequence GTTACGTCGAAAGACAAC (((..(((....)))))), the Tm in series [1] came to 24.5 °C. The folding enthalpy in series [2] is -10.3 kcal/mol.

Consider GTTACTCGAAAGAGGAAC (((.(((....))).))), for which, in series [1], the Tm stood at 53.6 °C. Further, in series [2], the folding enthalpy was -36.2 kcal/mol.

For the sequence GTTAGCCCGAAAGGGAAC (((..(((....)))))), in series [1], the Tm stood at 28.1 °C. In series [2], the folding enthalpy was -11.5 kcal/mol.

As to GTTAGCGGAAACGCTAAC (((((((....))))))), in series [1], the Tm amounted to 66.7 °C. In series [2], the folding enthalpy was -42.7 kcal/mol.

Regarding GTTAGCGGAAACGCTGAC ((.((((....)))).)), the Tm in series [1] stood at 52.3 °C. Moreover, in series [2], the folding enthalpy was -29.4 kcal/mol.

For the sequence GTTAGGAAACTAAC (((((....))))), in series [1], the Tm came out at 41.4 °C. In addition, the folding enthalpy in series [2] is -15.7 kcal/mol.

GTTAGGACGAAAGTCAAC (((..(((....)))))): in series [1], the Tm is 28.8 °C. In addition, the folding enthalpy in series [2] is -10.7 kcal/mol.

Consider GTTAGGCGAAAGCCAAAC (((.(((....))).))), for which the Tm in series [1] worked out at 50.3 °C. The folding enthalpy in series [2] is -15.9 kcal/mol.

As to GTTAGGGGAAACCCTAAC (((((((....))))))), the Tm in series [1] came to 57.9 °C. The folding enthalpy in series [2] is -40.5 kcal/mol.

GTTAGGGGAAACTCTAAC (((((.(....).))))): the Tm in series [1] amounted to 38.3 °C. In addition, the folding enthalpy in series [2] is -29.2 kcal/mol.

As to GTTAGGTCGAAAGACAAC (((..(((....)))))), the Tm in series [1] amounted to 27.2 °C. In addition, the folding enthalpy in series [2] was -11.1 kcal/mol.
